Data set [1] concerns the target T1, Coagulation factor X (Homo sapiens, UniProt P00742). Briefly: Concentration required to double the lag time of maximum thrombin generation in human plasma-based thrombin generation assay. The class given is functional, cell-free. The method, boiled down: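 Human plasma treated with reptilase, mixed with inhibitor serially diluted from DMSO stock, then chromogenic substrate H-b-Ala-Gly-Arg-p-nitroanilide and CaCl2. Thrombin generation started with 640 pmol/L recombinant tissue factor. Absorbance at 405 nm followed at 37 °C for 22 min. Reported as 2XTG, the inhibitor concentration that doubles the time to maximum thrombin generation.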

In data set [2] the target is T1, Coagulation factor X. Description: Inhibition of Coagulation factor X.
Data set [3] concerns the target T1, Coagulation factor X. Description: Inhibitory concentration against coagulation factor Xa.
The nature of data set [4]: Oral bioavailability in rat. The class given is ADME, organism-based. As to conditions: in vivo. The method, boiled down: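 Sprague–Dawley rats given 6 mg/kg orally, with oral bioavailability calculated.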
Another data set addresses Kallikrein-1 (Homo sapiens, UniProt P06870). Description: Inhibitory activity against kallikrein was determined.
In data set [5] the target is Vitamin K-dependent protein C (Homo sapiens, UniProt P04070). Briefly: Inhibitory activity against activated protein C was determined.
Sequence of Vitamin K-dependent protein C (P04070 43-197 limits assumed): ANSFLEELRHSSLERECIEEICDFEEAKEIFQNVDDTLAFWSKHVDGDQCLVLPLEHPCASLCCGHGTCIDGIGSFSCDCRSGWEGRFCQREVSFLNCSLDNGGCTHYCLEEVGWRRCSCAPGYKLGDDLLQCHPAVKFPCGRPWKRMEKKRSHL
Sequence of Vitamin K-dependent protein C (P04070 212-461 limits assumed): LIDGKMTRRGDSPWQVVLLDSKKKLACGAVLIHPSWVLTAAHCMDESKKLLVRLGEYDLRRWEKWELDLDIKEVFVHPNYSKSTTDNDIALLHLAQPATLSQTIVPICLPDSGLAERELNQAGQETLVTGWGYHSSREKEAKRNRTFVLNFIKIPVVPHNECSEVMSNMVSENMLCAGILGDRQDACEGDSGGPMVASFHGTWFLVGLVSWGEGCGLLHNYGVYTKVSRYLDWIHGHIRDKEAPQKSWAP
In a further data set the target is Serine protease 1 (Homo sapiens, UniProt P07477). Description: Inhibitory concentration against trypsin was determined.
Sequence of Serine protease 1 (P07477 whole entry): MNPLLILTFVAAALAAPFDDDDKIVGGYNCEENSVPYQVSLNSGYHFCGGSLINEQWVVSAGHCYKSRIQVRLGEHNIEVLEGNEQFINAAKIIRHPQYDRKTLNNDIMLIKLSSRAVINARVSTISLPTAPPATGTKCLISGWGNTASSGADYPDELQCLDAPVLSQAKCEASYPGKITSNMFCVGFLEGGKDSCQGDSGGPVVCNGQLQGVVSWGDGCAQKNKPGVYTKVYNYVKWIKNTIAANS
Data set [6] addresses Tissue-type plasminogen activator (Homo sapiens, UniProt P00750). Description: Inhibitory activity against tissue type plasminogen activator was determined.
The target in data set [7] is Plasminogen (Homo sapiens) (UniProt P00747). Briefly: Inhibitory activity against plasmin was determined.
Sequence of Plasminogen (Homo sapiens) (P00747 whole entry, looked up): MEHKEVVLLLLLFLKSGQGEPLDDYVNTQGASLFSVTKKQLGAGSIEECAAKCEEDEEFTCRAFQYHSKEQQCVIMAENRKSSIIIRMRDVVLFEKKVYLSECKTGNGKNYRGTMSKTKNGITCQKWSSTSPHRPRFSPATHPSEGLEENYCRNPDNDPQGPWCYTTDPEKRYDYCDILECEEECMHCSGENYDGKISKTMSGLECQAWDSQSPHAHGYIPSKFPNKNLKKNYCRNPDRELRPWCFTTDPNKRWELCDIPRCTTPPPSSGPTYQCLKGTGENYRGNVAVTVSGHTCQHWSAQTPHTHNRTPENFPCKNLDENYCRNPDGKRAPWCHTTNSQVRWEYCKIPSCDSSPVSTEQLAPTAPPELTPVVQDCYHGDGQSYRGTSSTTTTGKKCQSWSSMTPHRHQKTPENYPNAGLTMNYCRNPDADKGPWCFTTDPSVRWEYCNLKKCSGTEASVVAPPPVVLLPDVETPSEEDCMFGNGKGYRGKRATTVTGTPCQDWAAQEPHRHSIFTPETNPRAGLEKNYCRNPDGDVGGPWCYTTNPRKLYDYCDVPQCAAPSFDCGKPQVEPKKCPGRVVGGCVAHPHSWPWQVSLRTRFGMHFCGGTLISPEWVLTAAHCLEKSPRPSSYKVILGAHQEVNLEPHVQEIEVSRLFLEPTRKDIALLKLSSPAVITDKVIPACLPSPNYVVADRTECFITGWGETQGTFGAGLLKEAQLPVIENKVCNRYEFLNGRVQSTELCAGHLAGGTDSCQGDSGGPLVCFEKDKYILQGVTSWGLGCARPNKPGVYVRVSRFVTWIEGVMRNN

From ChEMBL document CHEMBL1147577, “Design, synthesis, and SAR of anthranilamide-based factor Xa inhibitors incorporating substituted biphenyl P4 motifs” (Bioorg Med Chem Lett, 2004) come the findings set out here.

T1 sequence (P00742 41-179 limits assumed): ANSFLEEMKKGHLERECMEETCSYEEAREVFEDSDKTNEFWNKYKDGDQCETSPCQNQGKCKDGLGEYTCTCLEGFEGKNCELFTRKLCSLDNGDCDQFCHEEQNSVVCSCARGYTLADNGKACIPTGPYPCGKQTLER
T1 sequence (P00742 235-488 limits assumed): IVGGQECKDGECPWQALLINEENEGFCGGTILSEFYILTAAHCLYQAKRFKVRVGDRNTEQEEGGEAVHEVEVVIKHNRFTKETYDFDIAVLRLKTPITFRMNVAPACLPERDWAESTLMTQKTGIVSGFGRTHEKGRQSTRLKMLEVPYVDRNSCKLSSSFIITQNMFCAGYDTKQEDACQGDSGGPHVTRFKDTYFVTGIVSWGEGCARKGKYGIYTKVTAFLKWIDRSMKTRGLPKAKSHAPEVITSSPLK
Sequence of Tissue-type plasminogen activator (P00750 whole entry): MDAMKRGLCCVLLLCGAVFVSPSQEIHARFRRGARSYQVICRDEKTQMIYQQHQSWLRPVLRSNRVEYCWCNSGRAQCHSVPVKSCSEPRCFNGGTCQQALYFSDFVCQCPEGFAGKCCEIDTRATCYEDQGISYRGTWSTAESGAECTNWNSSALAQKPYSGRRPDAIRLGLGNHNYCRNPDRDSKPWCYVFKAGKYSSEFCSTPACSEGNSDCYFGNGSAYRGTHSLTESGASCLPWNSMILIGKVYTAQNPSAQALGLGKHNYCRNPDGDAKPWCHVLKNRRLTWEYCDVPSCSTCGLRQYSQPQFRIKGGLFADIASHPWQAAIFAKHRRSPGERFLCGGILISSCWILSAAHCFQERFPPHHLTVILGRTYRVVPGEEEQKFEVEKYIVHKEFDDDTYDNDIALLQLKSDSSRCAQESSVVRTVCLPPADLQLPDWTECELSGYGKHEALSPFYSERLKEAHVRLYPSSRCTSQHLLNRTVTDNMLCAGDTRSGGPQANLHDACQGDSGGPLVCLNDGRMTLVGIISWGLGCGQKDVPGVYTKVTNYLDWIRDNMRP
Sequence of Kallikrein-1 (P06870 whole entry): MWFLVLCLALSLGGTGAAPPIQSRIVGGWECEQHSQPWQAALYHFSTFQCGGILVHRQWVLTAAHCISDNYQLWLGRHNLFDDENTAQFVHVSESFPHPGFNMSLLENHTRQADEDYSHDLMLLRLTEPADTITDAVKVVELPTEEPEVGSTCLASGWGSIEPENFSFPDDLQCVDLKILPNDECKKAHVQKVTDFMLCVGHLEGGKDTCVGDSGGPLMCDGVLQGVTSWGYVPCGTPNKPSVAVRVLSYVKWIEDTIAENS

On Coagulation factor X [1], `CC(=N)NCc1ccccc1-c1ccc(C(=O)Nc2ccc(Cl)cc2C(=O)Nc2ccc(Cl)cn2)cc1` displayed an Activity of more than 5 µM. In turn, `O=C(Nc1ccc(Cl)cc1C(=O)Nc1ccc(Cl)cn1)c1ccc(-c2ccccc2N2CCNCC2)cc1` yielded a Ki at Coagulation factor X [2] of 1 nM. The compound further gave a half-maximal inhibitory concentration (IC50) on Coagulation factor X [3] of 4.1 nM. The compound further had an Activity on Coagulation factor X [1] of more than 5 µM. `CN1CCCN(c2ccccc2-c2ccc(C(=O)Nc3ccc(Cl)cc3C(=O)Nc3ccc(Cl)cn3)cc2)CC1` returned a Ki at Coagulation factor X [2] of 0.8 nM. Moreover, the half-maximal inhibitory concentration (IC50) at Coagulation factor X [3] was 3.1 nM. Also, on Coagulation factor X [1], the Activity is more than 5 µM. `CN1CCN(c2ccccc2-c2ccc(C(=O)Nc3ccc(Cl)cc3C(=O)Nc3ccc(Cl)cn3)cc2)CC1` gave a Ki on Coagulation factor X [2] of 0.9 nM. At Coagulation factor X [3], this compound registered an IC50 of 3.5 nM. Further, the Activity on Coagulation factor X [1] was more than 5 µM.

`NS(=O)(=O)c1ccccc1-c1ccc(C(=O)Nc2ccncc2C(=O)Nc2ccc(Cl)cn2)cc1` yielded an IC50 on Coagulation factor X [3] of 18 nM. Also, the Activity on Coagulation factor X [1] was determined as 2.2 µM. Turning to `CNc1cccc(-c2ccc(C(=O)Nc3ccc(Cl)cc3C(=O)Nc3ccc(Cl)cn3)cc2)c1`, the IC50 against Coagulation factor X [3] turned out to be 2.3 nM. This counts as single-digit nanomolar.

Compound `CN(C)c1cccc(-c2ccc(C(=O)Nc3ccc(Cl)cc3C(=O)Nc3ccc(Cl)cn3)cc2)c1` had an IC50 against Coagulation factor X [3] of 3.5 nM.

At Coagulation factor X [2], `O=C(Nc1ccc(Cl)cc1C(=O)Nc1ccc(Cl)cn1)c1ccc(-c2ccccc2N2CCC(O)CC2)cc1` showed a Ki of 0.2 nM. The compound also returned an IC50 against Coagulation factor X [3] of 1 nM. At Coagulation factor X [1], this compound returned an Activity of more than 5 µM. In addition, the bioavailability in [4] worked out at 32%. Compound `NS(=O)(=O)c1ccccc1-c1ccc(C(=O)Nc2cnccc2C(=O)Nc2ccc(Cl)cn2)cc1` returned an IC50 on Coagulation factor X [3] of 23 nM. For the same compound, at Coagulation factor X [1], the Activity turned out to be 4.9 µM. Turning to `CN1CCN(c2ccc(NC(=O)c3ccc(-c4ccccc4S(N)(=O)=O)cc3)c(C(=O)Nc3ccc(Br)cn3)c2)CC1`, 1550 nM corresponded to half-maximal inhibition against Coagulation factor X [3] (IC50). In the case of `Nc1ccccc1-c1ccc(C(=O)Nc2ccc(Cl)cc2C(=O)Nc2ccc(Cl)cn2)cc1`, the Ki at Coagulation factor X [2] is 0.2 nM. Besides, on Coagulation factor X [1], the Activity is more than 5 µM. `O=C(Nc1ccc(Cl)cc1C(=O)Nc1ccc(Cl)cn1)c1ccc(-c2cccc(N3CCCNCC3)c2)cc1` showed an IC50 against Coagulation factor X [3] of 32 nM.

In turn, `Nc1ccc(NC(=O)c2ccc(-c3ccccc3S(N)(=O)=O)cc2)c(C(=O)Nc2ccc(Br)cn2)c1` showed an IC50 at Coagulation factor X [3] of 4.6 nM. Further, the Activity at Coagulation factor X [1] came out at 2.8 µM.

`NS(=O)(=O)c1ccccc1-c1ccc(C(=O)Nc2ccc(-n3ccnc3)cc2C(=O)Nc2ccc(Br)cn2)cc1` came in with an IC50 at Coagulation factor X [3] of 128 nM. That is a sub-micromolar value. At Coagulation factor X [3], `NCc1ccccc1-c1ccc(C(=O)Nc2ccccc2C(=O)Nc2ccc(Cl)cn2)cc1` gave an IC50 of 67 nM.

`CC(N)=NCc1ccccc1-c1ccc(C(=O)Nc2ccc(Cl)cc2C(=O)Nc2ccc(Cl)cn2)cc1` returned a Ki on Coagulation factor X [2] of 0.1 nM. This compound returned an IC50 at Coagulation factor X [3] of 0.7 nM. The compound also registered a bioavailability in [4] of less than 1%. With `O=C(Nc1ccc(Cl)cc1C(=O)Nc1ccc(Cl)cn1)c1ccc(-c2ccccc2N2CCC(C(=O)O)CC2)cc1`, affinity on Coagulation factor X [2] was put at a Ki of 0.012 nM. The compound also showed an IC50 against Coagulation factor X [3] of 0.4 nM. The same compound showed an Activity on Coagulation factor X [1] of more than 5 µM. `O=C(Nc1ccc(Cl)cc1C(=O)Nc1ccc(Cl)cn1)c1ccc(-c2cccc(N3CCNCC3)c2)cc1`: inhibition against Coagulation factor X [3] was half-maximal at 39 nM (IC50). This counts as double-digit nanomolar. In the case of `Nc1ccc(C(=O)Nc2ccc(Br)cn2)c(NC(=O)c2ccc(-c3ccccc3S(N)(=O)=O)cc2)c1`, inhibition on Coagulation factor X [3] was half-maximal at 6.2 nM (IC50). In addition, on Coagulation factor X [1], the Activity is more than 5 µM.

`CN(C)C(=N)c1ccc(-c2ccc(C(=O)Nc3ccc(Cl)cc3C(=O)Nc3ccc(Cl)cn3)cc2)cc1` gave a half-inhibitory concentration (IC50) against Coagulation factor X [3] of 60 nM.

`N=C(N)NCc1cccc(-c2ccc(C(=O)Nc3ccc(Cl)cc3C(=O)Nc3ccc(Cl)cn3)cc2)c1`: on Coagulation factor X [3], the IC50 is 9.5 nM. For the same compound, the Activity on Coagulation factor X [1] was more than 5 µM. The compound also came in with a bioavailability in [4] of less than 1%.

At Coagulation factor X [2], `CN(C)C(=N)c1ccccc1-c1ccc(C(=O)Nc2ccc(Cl)cc2C(=O)Nc2ccc(Cl)cn2)cc1` had a Ki of 0.1 nM. On Coagulation factor X [3], this compound returned an IC50 of 0.2 nM. Besides, the Activity on Coagulation factor X [1] came to 1.4 µM. For `NS(=O)(=O)c1ccccc1-c1ccc(C(=O)NCCC(=O)Nc2ccc(Br)cn2)cc1`, at Coagulation factor X [3], the IC50 is 12 nM. The same measure, in the same setting: the figure for `O=C(Nc1ccc(Cl)cc1C(=O)Nc1ccc(Cl)cn1)c1ccc(-c2ccccc2N2CCCCC2)cc1` is 2.8 nM; for `O=C(Nc1ccc(Cl)cc1C(=O)Nc1ccc(Cl)cn1)c1ccc(-c2ccccc2N2CCCC2)cc1` it is 2.8 nM. The compound `NC(N)=NCc1ccccc1-c1ccc(C(=O)Nc2ccc(Cl)cc2C(=O)Nc2ccc(Cl)cn2)cc1` came in with an inhibitory constant (Ki) on Coagulation factor X [2] of 0.3 nM. The same compound showed an IC50 against Coagulation factor X [3] of 1.2 nM. The compound further showed a bioavailability in data set [4] of less than 1%. On to `CC(=N)NCc1cccc(-c2ccc(C(=O)Nc3ccc(Cl)cc3C(=O)Nc3ccc(Cl)cn3)cc2)c1`, for which the Ki on Coagulation factor X [2] was 1.8 nM. In addition, the IC50 against Coagulation factor X [3] worked out at 4.4 nM. Also, the Activity at Coagulation factor X [1] was more than 5 µM. As for `O=C(Nc1ccc(Cl)cc1C(=O)Nc1ccc(Cl)cn1)c1ccc(-c2cccc(N3CCCCC3)c2)cc1`, the IC50 against Coagulation factor X [3] was 16 nM.

On to `NS(=O)(=O)c1ccccc1-c1ccc(C(=O)Nc2ccccc2C(=O)Nc2ccc(Br)cn2)cc1`, for which the IC50 against Coagulation factor X [3] is 3.4 nM; against Kallikrein-1 it was 2100 nM; in data set [5], more than 10000 nM; against Serine protease 1, more than 10000 nM; in data set [6], more than 10000 nM; in data set [7] it was more than 10000 nM. Moreover, the Activity on Coagulation factor X [1] is more than 5 µM.

The compound `Nc1ccc(NC(=O)c2ccc(-c3ccccc3S(N)(=O)=O)cc2)c(C(=O)Nc2ccc(Cl)cn2)c1` showed an IC50 against Coagulation factor X [3] of 6.7 nM. This compound also registered an Activity on Coagulation factor X [1] of 3 µM. The compound `O=C(Nc1ccc(Cl)cc1C(=O)Nc1ccc(Cl)cn1)c1ccc(-c2cccc(N3CCCC3)c2)cc1` came in with an IC50 at Coagulation factor X [3] of 5.3 nM. That is a single-digit nanomolar value. The same measure, in the same setting: the value for `CNc1ccccc1-c1ccc(C(=O)Nc2ccc(Cl)cc2C(=O)Nc2ccc(Cl)cn2)cc1` was 4.1 nM; that for `O=C(Nc1ccc(Cl)cc1C(=O)Nc1ccc(Cl)cn1)c1ccc(-c2cccc(N3CCC(O)CC3)c2)cc1` was 7 nM; that for `N=C(N)c1ccc(-c2ccc(C(=O)Nc3ccc(Cl)cc3C(=O)Nc3ccc(Cl)cn3)cc2)cc1` was 66 nM. For `NS(=O)(=O)c1ccccc1-c1ccc(C(=O)Nc2ncccc2C(=O)Nc2ccc(Cl)cn2)cc1`, the IC50 against Coagulation factor X [3] is 48 nM. For the same compound, at Coagulation factor X [1], the Activity is more than 5 µM. Take `CN1CCCN(c2cccc(-c3ccc(C(=O)Nc4ccc(Cl)cc4C(=O)Nc4ccc(Cl)cn4)cc3)c2)CC1`: the IC50 at Coagulation factor X [3] worked out at 22 nM. Regarding `O=C(Nc1ccc(Cl)cc1C(=O)Nc1ccc(Cl)cn1)c1ccc(-c2cccc(N3CCOCC3)c2)cc1`, on Coagulation factor X [3], the IC50 is 74 nM.

On Coagulation factor X [2], `CN(C)c1ccccc1-c1ccc(C(=O)Nc2ccc(Cl)cc2C(=O)Nc2ccc(Cl)cn2)cc1` showed a Ki of 0.1 nM. The IC50 on Coagulation factor X [3] was determined as 0.9 nM. The same compound came in with an Activity at Coagulation factor X [1] of more than 5 µM. Moreover, in [4], the bioavailability amounted to 100%. With `CN(C)C(=N)c1cccc(-c2ccc(C(=O)Nc3ccc(Cl)cc3C(=O)Nc3ccc(Cl)cn3)cc2)c1`, the inhibition constant (Ki) at Coagulation factor X [2] was determined as 1 nM. On Coagulation factor X [3], this compound returned a half-inhibitory concentration (IC50) of 2 nM. This compound registered an Activity at Coagulation factor X [1] of more than 5 µM.

For `NS(=O)(=O)c1ccccc1-c1ccc(C(=O)Nc2cccnc2C(=O)Nc2ccc(Cl)cn2)cc1`, inhibition at Coagulation factor X [3] was half-maximal at 26 nM (IC50). At Coagulation factor X [1], the Activity was more than 5 µM. In turn, `CN1CCN(c2cccc(-c3ccc(C(=O)Nc4ccc(Cl)cc4C(=O)Nc4ccc(Cl)cn4)cc3)c2)CC1` returned an IC50 at Coagulation factor X [3] of 23 nM. The same measure, in the same setting: the value for `Nc1cccc(-c2ccc(C(=O)Nc3ccc(Cl)cc3C(=O)Nc3ccc(Cl)cn3)cc2)c1` was 1.9 nM; that for `O=C(Nc1ccc(Cl)cc1C(=O)Nc1ccc(Cl)cn1)c1ccc(-c2cccc(N3CCC(C(=O)O)CC3)c2)cc1` was 1.8 nM.

For `N=C(N)c1cccc(-c2ccc(C(=O)Nc3ccc(Cl)cc3C(=O)Nc3ccc(Cl)cn3)cc2)c1`, at Coagulation factor X [2], affinity was put at a Ki of 0.7 nM. In addition, the IC50 against Coagulation factor X [3] was determined as 1.6 nM. The compound further showed an Activity on Coagulation factor X [1] of more than 5 µM. The compound also displayed a bioavailability in [4] of less than 1%. Compound `CC(=O)Nc1ccc(NC(=O)c2ccc(-c3ccccc3S(N)(=O)=O)cc2)c(C(=O)Nc2ccc(Br)cn2)c1` returned an IC50 at Coagulation factor X [3] of 370 nM. On the same count and under the same terms, the value for `O=C(Nc1ccc(Cl)cc1C(=O)Nc1ccc(Cl)cn1)c1ccc(-c2ccccc2N2CCOCC2)cc1` was 4.1 nM.

Regarding `O=C(Nc1ccc(Cl)cc1C(=O)Nc1ccc(Cl)cn1)c1ccc(-c2ccccc2N2CCCNCC2)cc1`, the Ki at Coagulation factor X [2] was determined as 1.8 nM. The same compound returned an IC50 against Coagulation factor X [3] of 5.6 nM. The same compound showed an Activity at Coagulation factor X [1] of more than 5 µM. The compound `NS(=O)(=O)c1ccccc1-c1ccc(C(=O)Nc2ccccc2C(=O)Nc2ccc(Cl)cn2)cc1` came in with an IC50 on Coagulation factor X [3] of 6.7 nM. Moreover, the Activity on Coagulation factor X [1] is more than 5 µM. `N=C(N)NCc1ccccc1-c1ccc(C(=O)Nc2ccc(Cl)cc2C(=O)Nc2ccc(Cl)cn2)cc1`: the Activity on Coagulation factor X [1] was more than 5 µM.
